Assays:
[1] = tested on: Human immunodeficiency virus 1; assay: Antiviral activity against HIV1 3B/Lai infected in human CEM cells assessed as inhibition of virus-induced cytopathicity after 4 days; assay type: functional, organism-based; settings: Human immunodeficiency virus 1, 3B/Lai, CCRF-CEM, 96 h
How it was run: (§1)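 Human CEM cells (~3 × 10^5 cells/mL) infected with 100 CCID50 per mL of HIV-1(IIIB) or HIV-2(ROD), then seeded into wells holding compound dilutions. Incubated 4 days at 37°C. Giant cell formation was scored microscopically.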

[2] = tested on: Human alphaherpesvirus 1; assay: Antiviral activity against acyclovir […]-resistant thymidine kinase-deficient HSV1 KOS infected in HEL cells assessed as inhibition of virus-induced cytopathicity; assay type: functional, organism-based; settings: Human alphaherpesvirus 1, KOS
How it was run: (§2)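 Confluent human embryonic lung fibroblast monolayers inoculated with 100 CCID50 virus. After 1–2 h adsorption, residual virus was removed and cultures were incubated with varying compound concentrations. Cytopathicity was scored once untreated infected controls reached full cytopathicity.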

[3] = Cytotoxicity against HEL cells assessed as concentration required to cause alteration in cell alteration by microscopically; assay type: cell-based; settings: human
[4] = tested on: CCRF-CEM; assay: Cytotoxicity against human CEM cells assessed as decrease in cell viability; assay type: cell-based
[5] = tested on: MT4; assay: Cytotoxicity against human MT4 cells assessed as decrease in cell viability; assay type: cell-based
How it was run: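 MT-4 viability was measured by automated propidium iodide-based cell counting, enumerating total and dead cells in untreated and compound-treated cultures.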

[6] = tested on: HEL; assay: Cytotoxicity against HEL cells assessed as inhibition of cell proliferation; assay type: cell-based; settings: Homo sapiens
[7] = tested on: Human immunodeficiency virus 1; assay: Antiviral activity against HIV1 3B/Lai infected in human MT4 cells assessed as suppression of p24 production after 3 days; assay type: functional, organism-based; settings: Human immunodeficiency virus 1, 3B/Lai, MT4, 72 h
How it was run: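 MT-4 cells (1 × 10^4 cells/mL) in fresh medium infected with X4LAI.04 stock, 10 μL (0.7 ng p24) per mL of cell suspension. Mixed with medium carrying compound dilutions and kept at 37°C. After 3 days, p24 was measured in culture supernatants.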

[8] = tested on: MT4; assay: Cytotoxicity against human MT4 cells assessed as inhibition of cell proliferation; assay type: cell-based
[9] = tested on: Human alphaherpesvirus 1; assay: Antiviral activity against HSV1 KOS infected in HEL cells assessed as inhibition of virus-induced cytopathicity; assay type: functional, organism-based; settings: Human alphaherpesvirus 1, KOS; how it was run: as §2
[10] = tested on: Human immunodeficiency virus 2; assay: Antiviral activity against HIV2 ROD infected in human CEM cells assessed as inhibition of virus-induced cytopathicity after 4 days; assay type: functional, organism-based; settings: Human immunodeficiency virus 2, ISOLATE ROD, CCRF-CEM, 96 h; how it was run: as §1
[11] = tested on: Human alphaherpesvirus 2; assay: Antiviral activity against HSV2 G infected in HEL cells assessed as inhibition of virus-induced cytopathicity; assay type: functional, organism-based; settings: Human alphaherpesvirus 2, strain G; how it was run: as §2

| SMILES | EC50 [1] [µM] | EC50 [2] [µM] | MCC [3] [µM] | IC50 [4] [µM] | IC50 [5] [µM] | IC50 [6] [µM] | EC50 [7] [µM] | CC50 [8] [µM] | EC50 [9] [µM] | EC50 [10] [µM] | EC50 [11] [µM] |
| --- | --- | --- | --- | --- | --- | --- | --- | --- | --- | --- | --- |
| C[C@H](NP(=O)(OCCOCn1cnc2c(=O)[nH]c(N)nc21)Oc1ccccc1)C(=O)OCc1ccccc1 (stereo partly specified) | 16 | 15 | > 50 | 42 | 33.8 | 91 | 5.7 | > 150 | 8 | 11 | 4 |
| COC(=O)[C@H](C)NP(=O)(OCCOCn1cnc2c(=O)[nH]c(N)nc21)Oc1cccc2ccccc12 (stereo partly specified) | 10 | 79 | > 50 | – | 18.7 | > 100 | 4.7 | > 150 | 16 | 13 | 10 |
| COC(=O)[C@H](C)NP(=O)(OCCOCn1cnc2c(=O)[nH]c(N)nc21)Oc1ccccc1 (stereo partly specified) | 17 | 79 | > 100 | – | – | – | 15 | – | 20 | 26 | 16 |
| C[C@H](NP(=O)(OCCOCn1cnc2c(=O)[nH]c(N)nc21)Oc1cccc2ccccc12)C(=O)OCc1ccccc1 (stereo partly specified) | 15 | 10 | ≥ 20 | – | > 150 | 20 | 0.8 | – | 2 | 8.9 | 1.4 |
| CC(C)(NP(=O)(OCCOCn1cnc2c(=O)[nH]c(N)nc21)Oc1cccc2ccccc12)C(=O)OCc1ccccc1 (stereo unspecified) | ≥ 100 | 3.2 | > 50 | > 100 | – | > 100 | – | – | 2.4 | 79 | 1.6 |
| CN(C)/C=N/c1nc2c(ncn2COCCOP(=O)(Oc2ccccc2)N2CCC[C@H]2C(=O)OCc2ccccc2)c(=O)[nH]1 (stereo partly specified) | > 20 | – | – | 45 | > 150 | – | 30 | 90 | – | > 20 | – |
| CN(C)/C=N/c1nc2c(ncn2COCCOP(=O)(NC(C)(C)C(=O)OCc2ccccc2)Oc2ccccc2)c(=O)[nH]1 (stereo unspecified) | > 100 | – | – | > 100 | > 150 | – | 70 | > 150 | – | > 100 | – |
| CCCOC(=O)[C@H](C)NP(=O)(OCCOCn1cnc2c(=O)[nH]c(N)nc21)Oc1cccc2ccccc12 (stereo partly specified) | 6.6 | 16 | ≥ 50 | – | – | 68 | 10 | – | 5.5 | 24 | 1.9 |
| COC(=O)[C@@H](NP(=O)(OCCOCn1cnc2c(=O)[nH]c(N)nc21)Oc1cccc2ccccc12)C(C)C (stereo partly specified) | > 100 | > 100 | > 100 | > 100 | – | – | – | – | > 100 | > 100 | > 100 |
| CN(C)/C=N/c1nc2c(ncn2COCCOP(=O)(NC(C)(C)C(=O)OCc2ccccc2)Oc2cccc3ccccc23)c(=O)[nH]1 (stereo unspecified) | > 20 | – | – | 40 | 140 | – | 15 | 45 | – | > 20 | – |
| COC(=O)[C@@H](NP(=O)(OCCOCn1cnc2c(=O)[nH]c(/N=C/N(C)C)nc21)Oc1cccc2ccccc12)C(C)C (stereo partly specified) | > 100 | – | – | > 100 | > 150 | – | > 150 | > 150 | – | > 100 | – |
| Nc1nc2c(ncn2COCCOP(=O)(NC(Cc2ccccc2)C(=O)OCc2ccccc2)Oc2ccccc2)c(=O)[nH]1 (stereo unspecified) | 26 | – | > 50 | – | – | 87 | 16 | – | 17 | 34 | 8 |
| CC(C)OC(=O)[C@H](C)NP(=O)(OCCOCn1cnc2c(=O)[nH]c(N)nc21)Oc1ccccc1 (stereo partly specified) | – | 27 | > 50 | > 100 | > 150 | > 100 | > 150 | > 150 | 10 | > 100 | 8.5 |

Source: ChEMBL document CHEMBL1153518 (J Med Chem, 2009)
